In paper PMC4955361 (Bioorganic & medicinal chemistry letters, 2016):

Experiments:
rodent = details: cited from earlier work
[1] = Intrinsic clearance in rat hepatic microsomes; assay type: in vitro ADME; details: predicted hepatic clearance from in vitro intrinsic clearance
[2] = Intrinsic clearance in human hepatic microsomes; assay type: in vitro ADME; details: predicted hepatic clearance from in vitro intrinsic clearance
M1 [3] = target: T1, M1 (Homo sapiens, UniProt P11229); assay: Muscarinic receptor subtype selectivity, M1; assay type: cell-based; details: for selectivity versus M1: data not shown; for potency at M1 relative to M4: antagonist
T1 sequence (P11229 1-460): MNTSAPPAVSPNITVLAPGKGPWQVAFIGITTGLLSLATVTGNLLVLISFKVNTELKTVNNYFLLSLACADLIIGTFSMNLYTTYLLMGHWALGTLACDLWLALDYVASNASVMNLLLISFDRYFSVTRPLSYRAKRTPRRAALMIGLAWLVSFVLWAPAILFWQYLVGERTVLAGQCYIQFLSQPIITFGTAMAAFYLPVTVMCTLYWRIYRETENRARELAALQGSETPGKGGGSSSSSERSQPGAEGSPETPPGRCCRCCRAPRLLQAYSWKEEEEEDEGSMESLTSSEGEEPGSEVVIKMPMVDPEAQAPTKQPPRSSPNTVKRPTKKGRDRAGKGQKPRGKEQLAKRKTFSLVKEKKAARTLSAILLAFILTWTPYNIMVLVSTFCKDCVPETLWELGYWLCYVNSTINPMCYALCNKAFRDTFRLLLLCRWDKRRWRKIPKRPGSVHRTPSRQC

M5 [4] = target: T2, M5 (Homo sapiens, UniProt P08912); assay: Muscarinic receptor subtype selectivity, M5; assay type: cell-based; details: for selectivity versus M5: data not shown; for potency at M5 relative to M4: antagonist
T2 sequence (P08912 1-532): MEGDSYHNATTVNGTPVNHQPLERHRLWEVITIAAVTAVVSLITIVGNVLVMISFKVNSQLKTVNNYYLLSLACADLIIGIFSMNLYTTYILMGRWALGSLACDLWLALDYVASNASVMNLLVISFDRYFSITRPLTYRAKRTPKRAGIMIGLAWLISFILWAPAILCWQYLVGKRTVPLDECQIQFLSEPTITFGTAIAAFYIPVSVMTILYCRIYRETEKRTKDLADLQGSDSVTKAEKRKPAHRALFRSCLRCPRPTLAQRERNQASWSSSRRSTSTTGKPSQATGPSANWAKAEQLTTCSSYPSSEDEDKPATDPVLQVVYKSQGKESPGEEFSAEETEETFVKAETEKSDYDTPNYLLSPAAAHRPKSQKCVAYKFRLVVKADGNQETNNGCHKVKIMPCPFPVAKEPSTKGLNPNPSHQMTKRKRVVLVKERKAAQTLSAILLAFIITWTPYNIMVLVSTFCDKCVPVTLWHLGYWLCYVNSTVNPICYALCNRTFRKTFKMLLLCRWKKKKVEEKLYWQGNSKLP

M2 = target: T3, M2 (Homo sapiens, UniProt P08172); assay: Muscarinic receptor subtype selectivity, M2; assay type: cell-based; details: antagonist
T3 sequence (P08172 1-466): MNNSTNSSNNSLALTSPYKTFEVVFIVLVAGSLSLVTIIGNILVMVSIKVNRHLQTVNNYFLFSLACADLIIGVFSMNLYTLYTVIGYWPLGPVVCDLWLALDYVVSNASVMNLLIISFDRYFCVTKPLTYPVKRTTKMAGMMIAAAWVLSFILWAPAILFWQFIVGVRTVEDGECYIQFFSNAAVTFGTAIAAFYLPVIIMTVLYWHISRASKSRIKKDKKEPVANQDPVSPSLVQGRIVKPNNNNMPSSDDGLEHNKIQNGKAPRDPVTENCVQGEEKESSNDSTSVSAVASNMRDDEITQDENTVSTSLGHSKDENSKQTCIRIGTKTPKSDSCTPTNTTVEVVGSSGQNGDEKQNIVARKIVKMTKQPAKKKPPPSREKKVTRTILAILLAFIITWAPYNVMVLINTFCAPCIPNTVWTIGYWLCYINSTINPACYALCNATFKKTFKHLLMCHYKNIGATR

M3 = M3 (Homo sapiens, UniProt P20309); assay: Muscarinic receptor subtype selectivity, M3; assay type: cell-based; details: antagonist
CYP450 = CYP450 inhibition profile; assay type: in vitro ADME; details: in words
human M4 = target: T4, human M4 (Homo sapiens, UniProt P08173); assay type: cell-based; details: read-out: % ACh Max ± SEM
T4 sequence (P08173 1-479): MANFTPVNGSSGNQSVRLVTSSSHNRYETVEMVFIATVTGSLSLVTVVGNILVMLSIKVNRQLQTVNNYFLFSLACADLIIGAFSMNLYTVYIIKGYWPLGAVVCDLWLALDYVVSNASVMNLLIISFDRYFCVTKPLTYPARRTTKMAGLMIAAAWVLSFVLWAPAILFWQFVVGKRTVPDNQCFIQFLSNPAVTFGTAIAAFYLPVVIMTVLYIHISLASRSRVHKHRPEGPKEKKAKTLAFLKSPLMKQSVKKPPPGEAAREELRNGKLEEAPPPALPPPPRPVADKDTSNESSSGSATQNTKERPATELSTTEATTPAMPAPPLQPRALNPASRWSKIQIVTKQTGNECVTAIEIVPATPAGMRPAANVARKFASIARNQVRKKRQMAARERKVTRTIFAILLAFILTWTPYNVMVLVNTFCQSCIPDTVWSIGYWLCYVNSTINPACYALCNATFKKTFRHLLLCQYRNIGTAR
Method in brief: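 Functional Ca2+ mobilization read-out in CHO cells co-expressing human M4 and the chimeric G protein Gqi5. Test compound is applied with a fixed ~EC20 concentration of acetylcholine. PAM potency is reported as EC50/pEC50 and efficacy as % of the acetylcholine maximum. Values are means of at least three independent determinations.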

M1 [5] = target: T1, M1; assay: Built-in HTS counterscreen, human M1; assay type: cell-based
M5 [6] = target: T2, M5; assay: Built-in HTS counterscreen, human M5; assay type: cell-based
[7] = Rat brain:plasma distribution; assay type: in vivo; details: in words
rats = details: by potentiation of receptor activation by endogenous acetylcholine; cited from earlier work
[8] = Metabolite identification; assay type: in vitro ADME; details: rat hepatic microsomes, NADPH-dependent
[9] = Metabolite identification; assay type: in vitro ADME; details: human hepatic microsomes, NADPH-dependent

Chain of M3 (P20309 whole entry): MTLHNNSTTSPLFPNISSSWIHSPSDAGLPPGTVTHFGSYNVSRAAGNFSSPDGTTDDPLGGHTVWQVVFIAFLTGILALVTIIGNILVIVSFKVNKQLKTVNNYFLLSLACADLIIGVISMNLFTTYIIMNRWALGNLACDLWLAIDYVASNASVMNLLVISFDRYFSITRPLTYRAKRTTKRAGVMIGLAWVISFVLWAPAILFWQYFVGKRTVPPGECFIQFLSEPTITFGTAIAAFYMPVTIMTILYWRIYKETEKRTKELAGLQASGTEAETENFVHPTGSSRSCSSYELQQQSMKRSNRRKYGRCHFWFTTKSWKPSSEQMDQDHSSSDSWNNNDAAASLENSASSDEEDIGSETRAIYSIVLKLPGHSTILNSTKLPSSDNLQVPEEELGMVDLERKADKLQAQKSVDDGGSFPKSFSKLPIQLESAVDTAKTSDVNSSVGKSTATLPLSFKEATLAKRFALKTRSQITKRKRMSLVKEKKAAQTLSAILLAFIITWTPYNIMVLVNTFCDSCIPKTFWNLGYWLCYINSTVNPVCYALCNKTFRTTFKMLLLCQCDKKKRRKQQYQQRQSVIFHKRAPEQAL

Structure (SMILES): Cc1nnc2sc(C(=O)NCc3ccc(S(=O)(=O)C(F)(F)F)cc3)c(N)c2c1C [VU0467154]
- in vivo efficacy in rodent antipsychotic and cognition models (rodent): robust in vivo efficacy

Structure (SMILES): Cc1sc2ncnc(N3CCC(C(=O)N4CCCC4)CC3)c2c1C [11a]
- predicted CLhep, rat [1]: 67 mL/min/kg
- predicted CLhep, human [2]: 16 mL/min/kg

Structure (SMILES): Cc1sc2ncnc(N3CCC(C(=O)Nc4ccc(S(C)(=O)=O)cc4)CC3)c2c1C [10e]
- selectivity versus M1 (M1 [3]): retaining selectivity
- selectivity versus M5 (M5 [4]): retaining selectivity

Structure (SMILES): CCCN(c1ccc(C)nc1)C1CCN(c2ncnc3sc(C)c(C)c23)CC1 [compound 19]
- potency at M1 relative to M4 (M1 [3]): similarly potent
- potency at M2 relative to M4 (M2): similarly potent
- potency at M3 relative to M4 (M3): similarly potent
- potency at M5 relative to M4 (M5 [4]): similarly potent
- CYP450 inhibition profile (CYP450): acceptable

Structure (SMILES): Cc1ccc(OC2CCN(c3ncnc4ccc(F)cc34)CC2)cn1 [17b]
- predicted CLhep, rat [1]: 50 mL/min/kg
- predicted CLhep, human [2]: 12 mL/min/kg

Structure (SMILES): Cc1sc2ncnc(N3CCC(C(=O)Nc4ccc(S(N)(=O)=O)cc4)CC3)c2c1C [compound 5]
- Emax (human M4): 91 ± 4%
- activity on human M1 (M1 [5]): inactive
- activity on human M5 (M5 [6]): inactive
- CNS penetration [7]: not CNS penetrant

Structure (SMILES): CCCCN(c1ccc(C)nc1)C1CCN(c2ncnc3sc(C)c(C)c23)CC1 [compound 20]
- potency at M1 relative to M4 (M1 [3]): similarly potent
- potency at M2 relative to M4 (M2): similarly potent
- potency at M3 relative to M4 (M3): similarly potent
- potency at M5 relative to M4 (M5 [4]): similarly potent
- CYP450 inhibition profile (CYP450): acceptable

Structure (SMILES): Cc1sc2ncnc(N3CCC(C(=O)N4CC[C@H](F)C4)CC3)c2c1C [11b]
- predicted CLhep, rat [1]: 68 mL/min/kg
- predicted CLhep, human [2]: 14 mL/min/kg

Structure (SMILES): COc1ccc(CNC(=O)c2sc3nc(C)cc(C)c3c2N)cc1 [VU0152100]
- antipsychotic-like activity in rats (rats): displayed antipsychotic-like activity

Structure (SMILES): Cc1sc2ncnc(N3CCC(C(=O)Nc4ccc(F)cc4Cl)CC3)c2c1C [10g]
- selectivity versus M1 (M1 [3]): retaining selectivity
- selectivity versus M5 (M5 [4]): retaining selectivity

Structure (SMILES): Cc1sc2ncnc(N3CCC(C(=O)Nc4cc(Cl)ccc4Cl)CC3)c2c1C [10h]
- selectivity versus M1 (M1 [3]): retaining selectivity
- selectivity versus M5 (M5 [4]): retaining selectivity

Structure (SMILES): Cc1ccc(OC2CCN(c3ncnc4sc(C)c(C)c34)CC2)cn1 [14b]
- predicted CLhep, rat [1]: 68 mL/min/kg
- predicted CLhep, human [2]: 20 mL/min/kg
- major pathway of metabolism in rat [8]: hydroxylation of the 5,6-dimethyl moiety
- major metabolic route in human [9]: heteroatom (likely the thiophene sulfur) oxidation
